Calls of active or inactive are those of the source. The rule behind the calls is not given here.
Assays:
Mus musculus [1] = test: Antifibrotic activity in bleomycin-induced C57BL/6 mouse model of lung fibrosis assessed as reduction in Ashcroft score at 15 mg/kg, ip administered on day 7 to 27 measured on day 28 by H and E staining based microscopy; type: functional, organism-based
Procedure, shortened: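 Female C57BL/6 mice, 6-8 weeks old, under isoflurane received intranasal bleomycin sulphate 0.05 U/mouse in PBS; controls got PBS. Once-daily i.p. treatment days 7-27, n=12/group; imatinib 50 mg/kg i.p. as comparator. Sacrifice at day 28; lung fibrosis scored by Ashcroft score.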

Mus musculus [2] = test: Antifibrotic activity in CCl4-induced BALB/c mouse model of liver fibrosis assessed as reduction in liver fibrosis area at 5 to 15 mg/kg, po administered once daily at week 4 to 6 by alpha-SMA staining based microscopy; type: functional, organism-based
Procedure, shortened: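 Female BALB/c mice given CCl4 i.p. (1 mL/kg of 25% CCl4 in olive oil) twice weekly for 6 weeks; sacrificed 48 h after last dose. Test articles oral, once daily: prophylactic weeks 1-6 or therapeutic weeks 4-6; imatinib control 50 mg/kg daily weeks 1-6. One formalin-fixed liver lobe stained for Picro Sirius Red and α-SMA; fibrotic area as % of total liver area; mean ± SEM, one-way ANOVA with Dunnett's test.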

[3] = Prodrug conversion in BALB/c mouse plasma assessed as 1-[4-amino-2-fluoro-but-2-enyl]-3-[3-(dimethylsulfamoyl)phenyl]-2-methyl-indole-5-carboxylic acid hydrochloride formation at 20 mg/kg, po administered via gavage by HPLC-MS/MS analysis; type: ADME, organism-based; conditions: in vivo
Procedure, shortened: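 Male BALB/c mice dosed by oral gavage at 20 mg/kg (n=3); plasma prodrug and released free acid quantified by LC-MS/MS; each point the mean of 3 animals.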

Lysyl oxidase homolog 4 = biological target: T1, Lysyl oxidase homolog 4 (Homo sapiens, UniProt Q96JB6); test: Inhibition of recombinant human LOXL4 using putrescine as substrate preincubated with enzyme for 30 mins followed by substrate addition and measured every 2.5 mins for 30 mins by Amplex-Red oxidation assay
T1 sequence (Q96JB6 whole entry): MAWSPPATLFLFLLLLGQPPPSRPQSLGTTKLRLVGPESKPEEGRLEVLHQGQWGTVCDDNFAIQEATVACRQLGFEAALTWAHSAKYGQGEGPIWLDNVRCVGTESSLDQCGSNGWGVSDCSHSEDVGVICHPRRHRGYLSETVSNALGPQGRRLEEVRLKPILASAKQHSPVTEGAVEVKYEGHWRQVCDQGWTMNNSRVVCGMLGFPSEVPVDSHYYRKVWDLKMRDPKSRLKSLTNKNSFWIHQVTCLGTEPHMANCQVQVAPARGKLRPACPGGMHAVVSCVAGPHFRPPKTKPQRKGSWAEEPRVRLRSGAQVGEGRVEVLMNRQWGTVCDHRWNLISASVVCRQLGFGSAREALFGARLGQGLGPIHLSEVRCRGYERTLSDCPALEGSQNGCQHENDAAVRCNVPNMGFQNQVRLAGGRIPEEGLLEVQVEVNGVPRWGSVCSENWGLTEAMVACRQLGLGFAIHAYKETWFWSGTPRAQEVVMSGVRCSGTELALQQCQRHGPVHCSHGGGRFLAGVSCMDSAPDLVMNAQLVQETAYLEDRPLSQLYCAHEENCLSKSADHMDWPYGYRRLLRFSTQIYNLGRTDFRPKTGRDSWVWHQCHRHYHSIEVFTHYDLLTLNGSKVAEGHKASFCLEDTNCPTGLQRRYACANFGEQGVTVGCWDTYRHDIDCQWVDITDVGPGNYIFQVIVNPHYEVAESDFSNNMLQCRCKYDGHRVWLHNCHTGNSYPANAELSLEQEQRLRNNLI
Procedure, shortened: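 Recombinant human LOXL3 or LOXL4 preincubated 30 min at 37 °C with compound in 1.2 M urea/50 mM borate pH 8.2, then Amplex Red (120 µM)/HRP (1.5 U/mL) with 2 mM putrescine; fluorescence read every 2.5 min for 30 min.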

Protein-lysine 6-oxidase = biological target: T2, Protein-lysine 6-oxidase (Mus musculus, UniProt P28301); test: Inhibition of LOX in mouse lung fibroblast cells using putrescine as substrate preincubated with enzyme for 30 mins followed by substrate addition and measured every 2.5 mins for 30 mins by Amplex-Red oxidation assay
T2 sequence (P28301 whole entry): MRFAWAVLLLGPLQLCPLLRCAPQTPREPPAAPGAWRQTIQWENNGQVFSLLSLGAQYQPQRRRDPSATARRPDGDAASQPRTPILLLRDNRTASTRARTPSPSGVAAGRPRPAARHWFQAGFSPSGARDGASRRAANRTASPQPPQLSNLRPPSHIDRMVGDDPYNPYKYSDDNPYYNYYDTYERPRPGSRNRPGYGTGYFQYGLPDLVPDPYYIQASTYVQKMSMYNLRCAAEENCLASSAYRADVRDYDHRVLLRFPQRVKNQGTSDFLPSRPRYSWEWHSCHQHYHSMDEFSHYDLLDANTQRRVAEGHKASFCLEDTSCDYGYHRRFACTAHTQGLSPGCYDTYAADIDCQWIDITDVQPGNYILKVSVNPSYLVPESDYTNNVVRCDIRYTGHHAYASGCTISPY
Procedure, shortened: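 LOX from conditioned medium of fibroblasts cultured from homogenized mouse lung, concentrated and isolated as for the human fibroblast enzyme, in 1.2 M urea/50 mM borate pH 8.2. 30 min preincubation with compound at 37 °C, then Amplex Red/HRP plus putrescine; fluorescence read every 2.5 min for 30 min.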

[4] = Stability in human plasma assessed as half life

Structure (SMILES)	inhibition (Mus musculus [1])	inhibition (Mus musculus [2])	Drug metabolism [3]	IC50 (Lysyl oxidase homolog 4)	IC50 (Protein-lysine 6-oxidase)	half-life [4]
CCOC(=O)c1ccc2c(c1)c(-c1cccc(S(=O)(=O)N(C)C)c1)c(C)n2C/C(F)=C/CN.Cl	Active	Active	Metabolite_Detected			
Cc1c(-c2cccc(S(=O)(=O)N(C)C)c2)c2cc(C(=O)O)ccc2n1C/C(F)=C/CN.Cl				0.28 µM	1.75 µM	> 2 h

Reference: ChEMBL document CHEMBL4321820, “Identification and Optimization of Mechanism-Based Fluoroallylamine Inhibitors of Lysyl Oxidase-like 2/3” (J Med Chem, 2019)
